In general, Ki refers to a measure of affinity in units of concentration, obtained from inhibition or displacement.

The values below come from ChEMBL document CHEMBL3286389, “Targeting class A and C serine β-lactamases with a broad-spectrum boronic acid derivative” (J Med Chem, 2014).

Assay [1] can be described thus: Competitive inhibition of Escherichia coli beta-lactamase AmpC using nitrocefin as substrate by UV-Vis spectrophotometry. The procedure, abridged: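 Pinacol esters were tested uncleaved and hydrolysed to free acid in 50 mM phosphate pH 7.4. Ki derived from IC50 plots assuming competitive inhibition.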
Assay [2] is described as follows: Competitive inhibition of wild type beta-lactamase TEM-1 (unknown origin) expressed in Escherichia coli using 6-beta-furylacryloylamido-penicillanic acid as substrate by spectrophotometry. The procedure, abridged:
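TEM-1, purified. Reactions started by 0.3 nM enzyme in the AmpC assay buffer (50 mM Tris pH 7.0). FAP substrate, absorbance change at 340 nm. Inhibitor stocks were 50 mM in DMSO, diluted in phosphate pH 7. Ki from comparison of progress curves with and without inhibitor.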

Assay [3] is described as follows: Competitive inhibition of Escherichia coli beta-lactamase AmpC N289A mutant using nitrocefin as substrate by UV-Vis spectrophotometry.

On to `O=C(Cc1cccs1)N[C@H](B(O)O)c1cccc(C(=O)O)c1`, for which the Ki in assay [1] came out at 1 nM; in assay [2], 64 nM.
The compound `CC(=O)/C=C/c1c(B(O)O)sc2ccccc12` returned a Ki in assay [1] of 240 nM.
`O=C(O)/C=C/c1c(B(O)O)sc2ccccc12`: the Ki in assay [1] was found to be 90 nM; in assay [3] it was 50 nM.
Compound `OB(O)c1cc2ccccc2s1` returned a Ki in assay [2] of 50000 nM.
